Legend:
[1] = Negative chronotropic activity in guinea pig spontaneously beating right atrium assessed as decrease in atrial rate at 5 uM relative to control; type: functional, Cavia porcellus, Cardiac atrium; set-up: scale not given: the % may be the effect or the level left
[2] = system: Aorta; test: Vasorelaxant activity in potassium-depolarized guinea pig thoracic aorta assessed as inhibition of calcium-induced contraction at 50 uM; type: functional, Cavia porcellus; set-up: scale not given: the % may be the effect or the level left
[3] = biological target: T1, Voltage-gated L-type calcium channel (Rattus norvegicus, UniProt P22002+Q02485+P27732); test: Stimulation of [3H]diltiazem binding to L-type calcium channel in Sprague-Dawley rat cardiac myocytes at 1 uM by liquid scintillation counting; type: cell-based
[4] = Negative inotropic activity in guinea pig left atrium assessed as decrease in atrial tension; type: functional, tissue-based; conditions: Cavia porcellus, Cardiac atrium
[5] = Negative inotropic activity in guinea pig left atrium assessed as decrease in atrial tension at 50 uM relative to control; type: functional, Cavia porcellus, Cardiac atrium; set-up: scale not given: the % may be the effect or the level left
[6] = Negative chronotropic activity in guinea pig spontaneously beating right atrium assessed as decrease in atrial rate at 100 uM relative to control; type: functional, Cavia porcellus, Cardiac atrium; set-up: scale not given: the % may be the effect or the level left
In short: (§1)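 Guinea pig isolated atria, compound given at increasing doses. Left atrium driven at 1 Hz: percent decrease in developed tension (inotropy, EC50). Spontaneously beating right atrium: percent decrease in rate (chronotropy, EC30). Probit analysis (Litchfield-Wilcoxon), n = 6-7. Potencies not calculated when maximal effect <50%.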

[7] = system: Aorta; test: Vasorelaxant activity in potassium-depolarized guinea pig thoracic aorta assessed as inhibition of calcium-induced contraction at 100 uM; type: functional, Cavia porcellus; set-up: scale not given: the % may be the effect or the level left
[8] = Negative inotropic activity in guinea pig left atrium assessed as decrease in atrial tension at 100 uM relative to control; type: functional, Cavia porcellus, Cardiac atrium; set-up: scale not given: the % may be the effect or the level left; in short: as §1
[9] = biological target: T1, Voltage-gated L-type calcium channel; test: Displacement of [3H]diltiazem from L-type calcium channel in Sprague-Dawley rat cardiac myocytes by liquid scintillation counting; type: cell-based; conditions: for Activity: rat
[10] = Negative chronotropic activity in guinea pig spontaneously beating right atrium assessed as decrease in atrial rate at 50 uM relative to control; type: functional, Cavia porcellus, Cardiac atrium; set-up: scale not given: the % may be the effect or the level left; in short: as §1
[11] = Ratio of IC50 for L-type calcium channel in Wistar rat tail artery smooth muscle cells to EC50 for negative inotropic activity in guinea pig left atrium; set-up: species or system Cardiac atrium
[12] = biological target: T1, Voltage-gated L-type calcium channel; test: Inhibition of L-type calcium channel in Wistar rat tail artery smooth muscle cells assessed as blockade of barium[…] current by whole cell patch-clamp assay; conditions: for Activity: rat
In short: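 Single smooth muscle cells isolated from rat tail main artery. Peak barium current through L-type channels [I_Ba(L)] recorded under cumulative concentrations, reported as percent inhibition.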

[13] = biological target: T1, Voltage-gated L-type calcium channel; test: Inhibition of L-type calcium channel in Wistar rat tail artery smooth muscle cells assessed as blockade of barium[…] current at 10 uM by whole cell patch-clamp assay
In short: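 Single smooth muscle cells isolated from rat tail main artery. Peak barium current through L-type channels [I_Ba(L)] recorded under cumulative concentrations, reported as percent inhibition. IC50 from log concentration-response curves, mean ± SEM, n = 4.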

[14] = system: Aorta; test: Vasorelaxant activity in potassium-depolarized guinea pig thoracic aorta assessed as inhibition of calcium-induced contraction; type: functional, Cavia porcellus; set-up: scale not given: the % may be the effect or the level left
[15] = Negative chronotropic activity in guinea pig spontaneously beating right atrium assessed as decrease in atrial rate at 10 uM relative to control; type: functional, Cavia porcellus, Cardiac atrium; set-up: scale not given: the % may be the effect or the level left; in short: as §1
[16] = Negative inotropic activity in guinea pig left atrium assessed as decrease in atrial tension at 1 uM relative to control; type: functional, Cavia porcellus, Cardiac atrium; set-up: scale not given: the % may be the effect or the level left
[17] = Negative inotropic activity in guinea pig left atrium assessed as decrease in atrial tension at 10 uM relative to control; type: functional, Cavia porcellus, Cardiac atrium; set-up: scale not given: the % may be the effect or the level left; in short: as §1
[18] = Negative inotropic activity in guinea pig left atrium assessed as decrease in atrial tension at 5 uM relative to control; type: functional, Cavia porcellus, Cardiac atrium; set-up: scale not given: the % may be the effect or the level left; in short: as §1
[19] = Negative chronotropic activity in guinea pig spontaneously beating right atrium assessed as decrease in atrial rate at 1 uM relative to control; type: functional, Cavia porcellus, Cardiac atrium; set-up: scale not given: the % may be the effect or the level left
[20] = Negative chronotropic activity in guinea pig spontaneously beating right atrium assessed as decrease in atrial rate; type: functional; conditions: Cavia porcellus, Cardiac atrium; in short: as §1
[21] = system: Heart; test: Effect on cardiac activity in guinea pig spontaneously beating heart assessed as change in left ventricular pressure at 1 uM relative to control; type: functional, Cavia porcellus
In short: (§2)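 Isolated perfused, spontaneously beating guinea pig heart. Readouts: +(dP/dt)max (maximal rate of rise of left ventricular pressure), heart rate from ECG, coronary perfusion pressure, PR interval. Given as percent change from basal at the highest concentration tested (1 µM), mean ± SEM. pEC50 taken from log concentration-response curves, n = 4-6.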

[22] = system: Heart; test: Effect on cardiac activity in guinea pig spontaneously beating heart assessed as change in heart rate at 1 uM relative to control; type: functional, Cavia porcellus; in short: as §2
[23] = system: Heart; test: Effect on cardiac activity in guinea pig spontaneously beating heart assessed as change in coronary perfusion pressure at 1 uM relative to control; type: functional, Cavia porcellus; in short: as §2
[24] = system: Heart; test: Effect on cardiac activity in guinea pig spontaneously beating heart assessed as change in atrioventricular conduction time at 1 uM relative to control; type: functional, Cavia porcellus; in short: as §2
[25] = system: Heart; test: Effect on cardiac activity in guinea pig spontaneously beating heart assessed as change in left ventricular pressure; conditions: Cavia porcellus, read-out: pEC50 (converted)
[26] = system: Heart; test: Effect on cardiac activity in guinea pig spontaneously beating heart assessed as change in coronary perfusion pressure; conditions: Cavia porcellus, read-out: pEC50 (converted)

Row | EC50 [4] | SMILES | Activity [2] | Activity [5] | Activity [6] | Activity [7] | Activity [8] | Activity [10] | further results
1 | 280 nM | C/C(=C/S(C)(=O)=O)n1c(C(=O)c2ccc(Br)cc2)noc1=O | 6% | 73% | – | – | – | – | Activity [1]: 7%; Activity [3]: 25%
2 | 2070 nM | C/C(=C/SCC(C)C)n1c(C(=O)c2ccc(Cl)cc2)noc1=O | – | – | 5% | 6% | 84% | – | –
3 | 910 nM | C/C(=C/SCC(C)C)n1c(C(=O)c2ccc(Br)cc2)noc1=O | – | – | 16% | 24% | 88% | – | –
4 | 1330 nM | CCS/C=C(/C)n1c(C(=O)c2ccc(Br)cc2)noc1=O | – | – | 18% | 43% | 89% | – | –
5 | 1350 nM | C=CCS/C=C(/C)n1c(C(=O)c2ccc(Cl)cc2)noc1=O | – | – | – | 23% | 70% | – | Activity [1]: 6%
6 | 480 nM | C/C(=C/[S+](C)[O-])n1c(C(=O)c2ccc(Br)cc2)noc1=O (stereo not drawn) | – | – | 33% | 2% | 89% | – | Ki [9]: 23680 nM
7 | 320 nM | COc1ccc(C2(O)SC=C(C)n3c2noc3=O)cc1 (stereo not drawn) | 12% | 97% | – | – | – | 18% | –
8 | 320 nM | CC1=CSC(O)(c2ccc(Br)cc2)c2noc(=O)n21 (stereo not drawn) | 12% | 97% | – | – | – | 18% | Ratio IC50 [11]: 100; IC50 [12]: 33360 nM; Activity [12]: Dose-dependent effect; Activity [13]: Not Active; Activity [14]: <30%; Ki [9]: 290 nM; Activity [9]: Dose-dependent effect
9 | 1420 nM | C/C(=C/Sc1sc([N+](=O)[O-])cc1[N+](=O)[O-])n1c(C(=O)c2ccc(Cl)cc2)noc1=O | 35% | 67% | – | – | – | 15% | –
10 | 1110 nM | C/C(=C/S(C)(=O)=O)n1c(C(=O)c2ccc(Cl)cc2)noc1=O | – | – | 7% | 13% | 72% | – | –
11 | 210 nM | C/C(=C/[S+](C)[O-])n1c(C(=O)c2ccc(Cl)cc2)noc1=O (stereo not drawn) | – | 71% | 4% | 7% | – | – | –
12 | 1280 nM | C/C(=C/SCc1ccccc1)n1c(C(=O)c2ccc(Br)cc2)noc1=O | 6% | 80% | – | – | – | – | Activity [15]: 31%
13 | 2090 nM | CCS/C=C(/C)n1c(C(=O)c2ccc(Cl)cc2)noc1=O | – | 75% | – | 27% | – | 30% | –
14 | 410 nM | CS/C=C(/C)n1c(C(=O)c2ccc(Br)cc2)noc1=O | – | 95% | – | 10% | – | – | Activity [15]: 2%; Ratio IC50 [11]: 60; IC50 [12]: 25210 nM; Activity [12]: Dose-dependent effect; Activity [13]: Not Active; Ki [9]: 490 nM; Activity [9]: Dose-dependent effect; Activity [16]: <50%
15 | 670 nM | CCCCCCCCCS/C=C(/C)n1c(C(=O)c2ccc(Cl)cc2)noc1=O | – | – | 2% | 5% | – | – | Activity [17]: 84%
16 | 4390 nM | C/C(=C/SS/C=C(/C)n1c(C(=O)c2ccc(Cl)cc2)noc1=O)n1c(C(=O)c2ccc(Cl)cc2)noc1=O | – | – | 4% | 6% | 72% | – | –

Row | EC50 [4] | SMILES | Activity [2] | Activity [5] | Activity [6] | Activity [7] | Activity [8] | Activity [10] | further results
17 | 800 nM | CC1=CSC(O)(c2ccc(Cl)cc2)c2noc(=O)n21 (stereo not drawn) | 26% | – | – | – | – | 18% | Activity [14]: <30%; Activity [17]: 80%
18 | 730 nM | C/C(=C/Sc1sc([N+](=O)[O-])cc1[N+](=O)[O-])n1c(C(=O)c2ccc(Br)cc2)noc1=O | 32% | – | – | – | – | – | Activity [15]: 27%; Activity [18]: 85%
19 | 1030 nM | CCCCCCCCCS/C=C(/C)n1c(C(=O)c2ccc(Br)cc2)noc1=O | – | – | 3% | 12% | 84% | – | –
20 | 790 nM | COc1ccc([C@@H]2Sc3ccccc3N(CCN(C)C)C(=O)[C@@H]2OC(C)=O)cc1 [DILTIAZEM] | – | – | – | 88% | – | – | Activity [19]: 94%; EC30 [20]: 70 nM; Activity [21]: -59%; Activity [22]: -25%; Activity [23]: -51%; Activity [24]: 34%; EC50 [25]: 9.33 nM; EC50 [26]: 21.9 nM; Activity [9]: Dose-dependent effect; Activity [17]: 78%
21 | – | C/C(=C/[S][Ag])n1c(C(=O)c2ccc(Cl)cc2)noc1=O | 4% | – | 7% | – | – | – | Activity [14]: <30%; Activity [16]: 49%
22 | 230 nM | CC1=CSC(O)(c2ccccc2)c2noc(=O)n21 (stereo not drawn) | 4% | – | – | – | – | 14% | Activity [17]: 95%
23 | 1290 nM | C=CCS/C=C(/C)n1c(C(=O)c2ccc(Br)cc2)noc1=O | – | – | – | 21% | 89% | 18% | –
24 | 270 nM | CCOC1(c2ccc(Cl)cc2)SC=C(C)n2c1noc2=O (stereo not drawn) | 28% | – | – | – | – | 16% | Activity [18]: 53%
25 | 1220 nM | CCCS/C=C(/C)n1c(C(=O)c2ccc(Br)cc2)noc1=O | – | – | 10% | 26% | 80% | – | –
26 | 1450 nM | CS/C=C(/C)n1c(C(=O)c2ccc(Cl)cc2)noc1=O | 8% | 71% | – | – | – | 10% | –
27 | 40 nM | CCOC1(c2ccc(Br)cc2)SC=C(C)n2c1noc2=O (stereo not drawn) | 19% | 77% | – | – | – | – | Activity [15]: 5%; Activity [21]: -3%; Activity [22]: -14%; Activity [23]: -9%; Activity [24]: 32%
28 | – | C/C(=C/[S][Ag])n1c(C(=O)c2ccc(Br)cc2)coc1=O | – | – | – | 26% | – | – | Activity [19]: 18%; Activity [21]: 0%; Activity [22]: -4%; Activity [23]: -3%; Activity [24]: 30%; Activity [14]: <30%; Activity [16]: 32%
29 | 1550 nM | C/C(=C/SCc1ccccc1)n1c(C(=O)c2ccc(Cl)cc2)noc1=O | – | – | 5% | 33% | 78% | – | –
30 | 2190 nM | CCCS/C=C(/C)n1c(C(=O)c2ccc(Cl)cc2)noc1=O | – | – | – | 15% | 84% | 17% | –
31 | 1700 nM | C/C(=C/SS/C=C(/C)n1c(C(=O)c2ccc(Br)cc2)noc1=O)n1c(C(=O)c2ccc(Br)cc2)noc1=O | – | – | 9% | 5% | 73% | – | Ki [9]: 200 nM

From ChEMBL document CHEMBL1153430 (J Med Chem, 2009)
